Source: PubChem
A selection: hits, their analogues and other compounds. The true share with any hit is near 4.7%.
IMP-1 inhibitor: IMP-1 metallo-beta-lactamase inhibitors, primary screen, biochemical, epi-absorbance readout, Pseudomonas aeruginosa enzyme. inhibition, % at 5.6 µM. metallo-beta-lactamase IMP-1 (Pseudomonas aeruginosa). purified IMP-1, nitrocefin hydrolysis, epi-absorbance fluorescence. actives 0.45% (n = 290,000);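 active = inhibition above the mean plus 3 SD of all compounds in the same screening run, cut at about 4.5% in these data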;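 note: 0% = IMP-1 with DMSO and 100% = DMSO wells lacking enzyme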
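System: Purified IMP-1 | Read-out basis: Percent enzyme inhibition | Controls: IMP-1 with DMSO as 0%, enzyme-free DMSO as 100% | Replicates: One well per compound | Doses: 5.6 µM nominal single concentration | Detection: Epi-absorbance fluorescence, 480 nm excitation, 530 nm emission | Incubation: 25 °C, 15 min preincubation, 25 min reaction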
VIM-2 inh: VIM-2 metallo-beta-lactamase inhibitors, primary screen, biochemical, epi-absorbance readout, Pseudomonas aeruginosa enzyme. inhibition, % at 5.6 µM. purified VIM-2, nitrocefin hydrolysis, epi-absorbance fluorescence. AID 1527, 2009. actives 0.89% (n = 290,000);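 active = inhibition above the mean of all tested compounds plus 3 SD, cutoff set per screening run, cut at about 7.5% in these data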;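 note: red hydrolysis product quenches plate fluorescence so inhibitors raise well fluorescence; 0% = enzyme with DMSO and 100% = DMSO without enzyme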
aSyn UTR inh: MLPCN primary screen, SNCA 5' untranslated region | inhibition, % (tested at 7.5 µM) | actives 0.82% (n = 300,000) | alpha-synuclein 5'UTR reporter, inhibitor activity | AID 1813, 2009; in the data active = inhibition above about 60%;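 note: H4 neuroglioblastoma cells stably carrying SNCA 5'UTR luciferase fusion; 0% = DMSO wells and 100% = positive control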
Jurkat NFkB inh: inhibitors of induced NF-kB luciferase reporter, primary screen, TCR NF-kB activation inhibitor project, cell-based, luminescence, uHTS | Jurkat, PMA/ionomycin-induced NF-kB luciferase reporter | inhibition, % at 4 µM | actives 0.53% (n = 330,000) | AID 435003, 2010; in the data active = inhibition above about 50%
Mdm2-MdmX inh: inhibitors of human Mdm2-MdmX association, primary screen, cell-based, luminescence, split luciferase, SaOS-2, uHTS. AID 485346, 2010. SaOS-2 split-luciferase Mdm2/MdmX complementation. actives 3% (n = 330,000). Protein Mdm4 (Homo sapiens) + E3 ubiquitin-protein ligase Mdm2 (Homo sapiens), …. inhibition, % at 8 µM;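 active = inhibition of at least 50% at 8 µM in the primary screen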
Target sequence (O15151 whole entry, looked up): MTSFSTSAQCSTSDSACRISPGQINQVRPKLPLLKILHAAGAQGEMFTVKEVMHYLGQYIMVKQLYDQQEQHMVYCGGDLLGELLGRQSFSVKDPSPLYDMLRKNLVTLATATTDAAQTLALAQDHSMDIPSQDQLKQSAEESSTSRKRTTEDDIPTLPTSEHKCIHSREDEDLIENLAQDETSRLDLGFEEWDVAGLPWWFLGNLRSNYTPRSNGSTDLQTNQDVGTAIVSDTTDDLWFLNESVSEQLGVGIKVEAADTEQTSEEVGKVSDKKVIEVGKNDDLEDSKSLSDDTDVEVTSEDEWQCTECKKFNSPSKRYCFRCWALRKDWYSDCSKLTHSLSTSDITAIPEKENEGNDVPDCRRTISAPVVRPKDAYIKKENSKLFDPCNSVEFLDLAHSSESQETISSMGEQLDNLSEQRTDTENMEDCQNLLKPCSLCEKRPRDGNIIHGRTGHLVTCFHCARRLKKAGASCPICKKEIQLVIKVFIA
Target sequence (Q00987 whole entry, looked up): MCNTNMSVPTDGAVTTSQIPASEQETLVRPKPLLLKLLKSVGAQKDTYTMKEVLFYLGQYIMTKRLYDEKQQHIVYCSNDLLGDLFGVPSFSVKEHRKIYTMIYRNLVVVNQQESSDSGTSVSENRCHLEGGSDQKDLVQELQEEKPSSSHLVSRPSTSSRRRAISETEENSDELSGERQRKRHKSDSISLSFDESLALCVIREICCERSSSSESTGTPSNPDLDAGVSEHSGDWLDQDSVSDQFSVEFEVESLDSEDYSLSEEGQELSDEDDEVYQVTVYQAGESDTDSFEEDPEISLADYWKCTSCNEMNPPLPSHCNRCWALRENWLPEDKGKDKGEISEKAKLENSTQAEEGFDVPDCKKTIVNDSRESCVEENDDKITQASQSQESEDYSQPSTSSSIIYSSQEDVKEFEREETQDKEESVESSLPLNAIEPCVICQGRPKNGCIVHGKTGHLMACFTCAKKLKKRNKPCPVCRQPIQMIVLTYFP
697 NFkB inh: inhibitors of PMA/ionomycin-induced NF-kB reporter, 697 cells, primary screen, B-cell NF-kB inhibitor project, cell-based, luminescence, uHTS. inhibition, % at 4 µM. actives 0.33% (n = 330,000). AID 435022, 2010. 697 B-cell NF-kB luciferase reporter, 16 h; in the data active = inhibition above about 35%
Mdm2 MdmX conf: Mdm2-MdmX complex disruptors, retested hits, confirmation, luminescence, single concentration; inhibition, % at 8 µM; Mdm2-MdmX binding, luminescent assay; actives 55% (n = 10,000); shares compounds with Mdm2-MdmX inh; in the data active = inhibition above about 40%
Full FLuc ctr: full-length luciferase signal inhibition, confirmation, counter-screen for Mdm2/MdmX interaction inhibitor project, cell-based, single concentration, SaOS-2 | actives 77% (n = 6,200) | SaOS-2 full-length luciferase counterscreen, luminescence | shares compounds with Mdm2-MdmX inh | inhibition, % at 8 µM;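 active = mean inhibition at 8 µM reaching about 37%, which flags the compound as non-specific, limit read from the data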;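 note: p53-null SaOS-2 cells with luciferase driven by a doxycycline-inducible promoter; compound on cells about two nights before reading with doxycycline added after day one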
An asterisk follows results filed as active; / = no result given.

SMILES	IMP-1 inhibitor	VIM-2 inh	aSyn UTR inh	Jurkat NFkB inh	Mdm2-MdmX inh	697 NFkB inh	Mdm2 MdmX conf	Full FLuc ctr
CC(C)n1c(=N)c(C(=O)NCCc2ccccc2)cc2c(=O)n3ccccc3nc21	-3.1	2.6	-32.3	-8.5	22.5	-70.2	/	/
Clc1ccc(Cn2cc(/C=N/n3cnnc3)c3ccccc32)c(Cl)c1	-4.0	-2.1	23.2	2.9	56.5*	-1.6	0.1	/
COc1cccc(Nc2ncnc3onc(-c4ccccc4OC)c23)c1	-2.1	-3.0	20.6	-0.1	14.5	-28.6	/	/
COc1ccc(C(NC(=O)C2CCCCC2)c2c(O)ccc3ccccc23)cc1 (configuration not stated)	-2.9	-5.1	3.8	-10.2	52.6*	5.2	12.9	/
Cc1cccc(NC(=O)[C@@H]2CCCN2C(=O)OC(C)(C)C)c1	-2.4	-3.7	-5.9	1.5	20.9	11.9	/	/
CSc1cccc(NC(=S)NCCCN2CCN(c3ccc(F)cc3)CC2)c1	-1.7	-2.2	-4.8	-4.1	22.3	-15.6	/	/
COC(=O)c1cc2sccc2n1Cc1nc(-c2cccc(Cl)c2)oc1C	-1.5	0.7	6.5	8.3	8.9	7.6	/	/
O=C(Cn1cccc1C(=O)c1ccccc1)NCc1ccccn1	-4.7	-1.3	2.0	5.0	0.6	20.3	/	/
O=C(COc1ncnc2ccc(Br)cc12)Nc1ccc(N2CCOCC2)cc1	-3.4	-3.4	-31.2	7.3	11.7	7.6	/	/
COCCn1c(SCc2nnc(-c3ccc(OC)c(OC)c3)o2)nnc1-c1ccncc1	-2.9	-3.4	15.9	5.5	17.3	-7.2	/	/
O=C(c1cccc(S(=O)(=O)NCc2ccccc2)c1)N1CCN(c2cccc(C(F)(F)F)c2)CC1	-3.9	-3.5	1.6	-6.1	62.3*	-84.9	70.0*	55.5*
CCOC(=O)c1c(NC(=O)C2COc3ccccc3O2)sc(C(C)=O)c1C (configuration not stated)	0.8	0.5	26.7	46.3	16.4	-26.9	/	/
COc1ccc(C(=O)NCCNC(=O)c2cnccn2)cc1OC	0.1	-1.5	-7.2	-19.7	6.1	-5.8	/	/
COCCN1C(=S)N[C@@H](c2cccc(F)c2)C(C(=O)OC)=C1C	-2.9	-1.4	1.9	-2.4	59.4*	6.9	27.1	/
Cn1nnnc1SCC(=O)N1CCN(S(=O)(=O)c2ccc(Cl)cc2)CC1	-1.3	-2.0	-3.7	-27.1	69.6*	-36.0	-8.1	/
CCCCNC(=O)O[C@H]1C[C@@H]2CCN3C(=O)CCC[C@H]([C@H]1Cc1ccccc1)[C@H]23	-0.6	-0.1	13.9	13.0	-20.3	-4.6	/	/
CCC(C)c1ccc(C(C)NC(=S)NCc2ccc(F)cc2)cc1 (configuration not stated)	-2.5	-4.8	13.4	14.4	2.9	-60.5	/	/
COc1ccc(-c2nn(-c3ccccc3)cc2/C=N/NC(=O)c2ccc3c(c2)OCO3)cc1	-2.7	-2.1	-116.1	-32.2	19.8	-7.1	/	/
C/C(=N\Nc1ccc(S(N)(=O)=O)cc1[N+](=O)[O-])c1cccnc1	-5.0	-2.6	8.5	-5.4	58.2*	-2.1	0.6	/
CC(C)(C)OC(=O)[C@H](Cc1ccccc1)NC(=O)c1nc[nH]c1C(=O)N1CCN(C(=O)OC(C)(C)C)CC1	-3.9	-2.8	39.7	-16.8	74.0*	-214.0	26.9	/
CC(C)(C)c1ccc(C(=O)NC(=S)Nc2nc3c(s2)CCCC3)cc1	0.1	-0.2	-24.4	-18.6	60.5*	-106.7	51.1*	101.5*
Cc1ccccc1NC1=C(Cl)C(=O)OC1OC(C)C (configuration not stated)	-5.2	-2.5	3.6	-3.4	-13.2	-31.7	/	/
COc1ccc(/C=C2\SC(=S)N(CCCC(=O)Nc3ccccn3)C2=O)cc1OC	-2.4	1.4	11.0	9.5	62.9*	16.3	51.8*	75.9*
COc1ccc(-c2csc(NC3OC(=O)c4c3ccc(OC)c4OC)n2)cc1OC (configuration not stated)	-1.5	1.2	-8.8	27.7	78.4*	9.1	61.9*	70.5*
Nc1ncnc(N2CCc3ccccc32)c1[N+](=O)[O-]	-2.5	0.3	44.3	30.9	82.1*	13.4	85.0*	51.6*
SMILES	IMP-1 inhibitor	VIM-2 inh	aSyn UTR inh	Jurkat NFkB inh	Mdm2-MdmX inh	697 NFkB inh	Mdm2 MdmX conf	Full FLuc ctr
Oc1c(CN2CCc3ccccc3C2)cc(Cl)c2cccnc12	-3.9	3.6	90.8*	3.1	69.9*	-23.1	79.5*	46.0*
Cc1ccc(-c2nc(-c3ccncc3)no2)cc1	-4.7	-4.7	-28.3	/	/	/	/	/
O=C(c1ccc2c(c1)N(Cc1cccc(Cl)c1)C(=O)c1ccccc1S2(=O)=O)N1CCN(c2ccccn2)CC1	0.9	-3.1	16.7	-13.9	64.7*	-80.7	20.2	/
Cn1cc(/C=C(\C#N)C(=O)Nc2cccc([N+](=O)[O-])c2)c2ccccc21	-2.9	-2.1	15.5	-5.4	65.6*	24.0	20.2	/
O/N=C/c1ccc(-c2cc(Cl)ccc2Cl)o1	-1.5	-0.1	8.0	7.5	57.1*	16.7	41.6*	52.9*
COC(=O)c1cc(-c2ccc(Br)cc2)c2c(=O)n(C)c(=O)n(C)c2n1	-2.4	1.2	-11.7	2.9	71.6*	11.8	3.6	/
COc1ccc(NC(=O)C(=O)c2cn(CC(=O)N3CCCC3)c3ccccc23)cc1	-4.0	-7.3	104.6*	43.9	58.3*	-3.7	54.5*	88.6*
NS(=O)(=O)c1ccc(CCN2C(=O)/C(=C\c3ccc(Cl)cc3)SC2=S)cc1	-3.5	-1.0	-32.9	-3.0	95.1*	23.1	96.5*	46.4*
COc1cccc(NC(=O)CNC(=O)[C@@H]2Cc3ccccc3CN2C(=O)OC(C)(C)C)c1	-2.8	-2.9	3.0	11.4	-9.7	6.6	/	/
O=C(N/N=C/c1cc(Br)ccc1OC(=O)c1ccc(Br)cc1)c1ccncc1	-1.9	-1.6	45.1	17.8	42.6	6.9	/	/
CCN(C(=O)COC(=O)c1ccc(O)cc1O)c1c(N)n(Cc2ccccc2)c(=O)[nH]c1=O	/	/	/	-1.8	4.5	10.9	/	/
Cc1c(CCOC(=O)c2ccccc2)sc[n+]1CC(=O)c1ccc(Br)cc1	0.3	1.3	6.7	3.6	12.5	-12.3	/	/
OCc1ccnc2c(O)cccc12	-3.0	-2.0	-20.4	1.0	20.7	-1.1	/	/
COc1cc(CN2CCCC(N3CCN(c4ccccc4C)CC3)C2)ccc1O (configuration not stated)	-3.4	-3.5	-23.7	2.0	4.7	-7.2	/	/
